From ChEMBL document CHEMBL2086298, “Synthesis and biological evaluation of fatty acyl ester derivatives of (-)-2',3'-dideoxy-3'-thiacytidine” (J Med Chem, 2012)

How the values were obtained:
[1] = tested on: Human immunodeficiency virus 1; experiment: Antiviral activity against HIV1 3B assessed as inhibition of infection in HeLa P4/R5 cells expressing CD4 receptor and beta-gal incubated for 2 hrs followed by compound-wash out measured after 46 hrs by single round infection MAGI assay; type: functional, organism-based; settings: Human immunodeficiency virus 1, 3B
How it was run: (§1)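 P4R5 MAGI cells (CD4 and coreceptor expressing) were seeded at 1.2 × 10⁴ cells/well about 18 h before infection. They were exposed for 2 h at 37 °C to cell-free HIV-1 with or without compound, then washed and cultured 46 h more. Infection was read by β-galactosidase reporter chemiluminescence as a percentage of untreated infection. EC₅₀ came from regression, with triplicate wells per concentration.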

[2] = tested on: Human immunodeficiency virus 1; experiment: Antiviral activity against HIV1 BaL assessed as inhibition of infection in HeLa P4/R5 cells expressing CD4 receptor and beta-gal incubated for 2 hrs followed by compound-wash out measured after 46 hrs by single round infection MAGI assay; type: functional, organism-based; settings: Human immunodeficiency virus 1, BaL; how it was run: as §1
HeLa = experiment: Cytotoxicity against human HeLa P4/R5 cells incubated for 2 hrs followed by compound-wash out measured after 46 hrs by MTT assay
[3] = tested on: Human immunodeficiency virus; experiment: Antiviral activity against HIV infected in human CEM-SS cells; type: functional, organism-based; settings: Human immunodeficiency virus 1, CEM-SS
[4] = tested on: Human immunodeficiency virus 1; experiment: Antiviral activity against HIV1 94US3393IN clade B clinical isolate infected in PHA-stimulated human PBMC assessed as inhibition of viral replication incubated for 6 hrs followed by compound-wash out measured after 6 days by liquid scintillation counting; type: functional, organism-based; settings: Human immunodeficiency virus 1, 94US3393IN clade B
[5] = tested on: Human immunodeficiency virus 1; experiment: Antiviral activity against HIV1 98USMSC5016 clade C clinical isolate infected in PHA-stimulated human PBMC assessed as inhibition of viral replication incubated for 6 hrs followed by compound-wash out measured after 6 days by liquid scintillation counting; type: functional, organism-based; settings: Human immunodeficiency virus 1, 98USMSC5016 clade C
[6] = tested on: Human immunodeficiency virus 1; experiment: Antiviral activity against NNTRI-resistant HIV1 A-17 clade B clinical isolate infected in PHA-stimulated human PBMC assessed as inhibition of viral replication incubated for 6 hrs followed by compound-wash out measured after 6 days by liquid scintillation counting; type: functional, organism-based; settings: Human immunodeficiency virus 1, A-17 clade B
[7] = tested on: Human immunodeficiency virus 1; experiment: Antiviral activity against NRTI-resistant HIV1 71361-1 clade B clinical isolate infected in PHA-stimulated human PBMC assessed as inhibition of viral replication incubated for 6 hrs followed by compound-wash out measured after 6 days by liquid scintillation counting; type: functional, organism-based; settings: Human immunodeficiency virus 1, 71361-1 clade B
[8] = tested on: Human immunodeficiency virus 1; experiment: Antiviral activity against multidrug-resistant HIV1 4755-5 clade B clinical isolate infected in PHA-stimulated human PBMC assessed as inhibition of viral replication incubated for 6 hrs followed by compound-wash out measured after 6 days by liquid scintillation counting; type: functional, organism-based; settings: Human immunodeficiency virus 1, 4755-5 clade B
[9] = Cytotoxicity against PHA-stimulated human PBMC incubated for 6 hrs followed by compound-wash out measured after 6 days; type: cell-based
How it was run: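 PHA-P-stimulated PBMCs pooled from at least two normal donors were exposed to compound dilutions for 6 h. Cells were then washed by medium replacement and centrifugation (~200g, 10 min) and cultured 6 days or until peak RT activity. Cytotoxicity was monitored by MTS on the same plates used for antiviral testing, alongside drug-plus-medium control wells without cells.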

CCRF-CEM [10] = experiment: Cellular uptake in human CCRF-CEM cells at 50 uM after 1 hr by HPLC analysis; type: ADME, cell-based
How it was run: (§2)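 CCRF-CEM cells were grown in serum-free RPMI to ~70–80% confluency (1 × 10⁶ cells/mL), then given medium containing 50 μM compound at 37 °C for 1–72 h. Pellets were washed in ice-cold PBS and extracted with methanol/chloroform/isopropanol (4:3:1), then filtered. Parent ester and products were tracked by analytical HPLC at 265 nm using a water/acetonitrile (0.1% TFA) gradient.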

CCRF-CEM [11] = experiment: Drug metabolism in human CCRF-CEM cells assessed as compound hydrolysis at 50 uM after 1 hr by HPLC analysis; type: ADME, cell-based; how it was run: as §2
CCRF-CEM [12] = experiment: Drug metabolism in human CCRF-CEM cells assessed as compound hydrolysis at 50 uM after 1 hr by HPLC analysis
[13] = tested on: Human immunodeficiency virus 1; experiment: Ratio of lamivudine EC50 to compound EC50 for HIV1 by cell-based assay; type: functional
[14] = tested on: Human immunodeficiency virus 1; experiment: Antiviral activity against HIV1 by cell-based assay; type: functional, organism-based

SMILES	EC50 [1] [µM]	EC50 [2] [µM]	EC50 (HeLa) [µM]	also measured
CCCCCCCCCCCCCC(=O)Nc1ccn([C@@H]2CS[C@H](COC(=O)CCCCCCCCCCCCC)O2)c(=O)n1	> 154	135	> 154	
CCSCCCCCCCCCCCC(=O)O				EC50 [3]: 9.4 µM
CCCCCCCCCCCCCC(=O)OC[C@@H]1O[C@H](n2ccc(N)nc2=O)CS1	0.5	0.2	> 228	IC50 [4]: 0.0042 µM; IC90 [4]: 0.015 µM; IC50 [5]: 0.0019 µM; IC90 [5]: 0.0275 µM; IC50 [6]: 0.0028 µM; IC90 [6]: 0.0311 µM; IC50 [7]: 0.0433 µM; IC90 [7]: 0.253 µM; IC50 [8]: 5.09 µM; IC90 [8]: > 6.83 µM; CC50 [9]: > 6.83 µM; Drug uptake (CCRF-CEM [10]): Active; Drug metabolism (CCRF-CEM [11]): Active; Drug metabolism (CCRF-CEM [12]): Active
[N-]=[N+]=NCCCCCCCCCCCC(=O)Nc1ccn([C@@H]2CS[C@H](COC(=O)CCCCCCCCCCCN=[N+]=[N-])O2)c(=O)n1	148	72.6	> 148	
Nc1ccn([C@@H]2CS[C@H](CO)O2)c(=O)n1 [LAMIVUDINE]			> 437	EC50 [14]: 80.3 µM; CC50 [9]: > 13.1 µM

The remaining compounds from weak to strong by EC50 [1], led by results:

EC50 [1] [µM]	EC50 [2] [µM]	SMILES	EC50 (HeLa) [µM]	also measured
29.4	3.8	[N-]=[N+]=NCCCCCCCCCCCC(=O)Nc1ccn([C@@H]2CS[C@H](CO)O2)c(=O)n1	> 221	
10.9	0.7	CCCCCCCCCCCCCC(=O)Nc1ccn([C@@H]2CS[C@H](CO)O2)c(=O)n1	> 228	Ratio EC50 [13]: 115
5.3	0.4	CCSCCCCCCCCCCCC(=O)Nc1ccn([C@@H]2CS[C@H](CO)O2)c(=O)n1	> 212	
2.3	0.2	CCSCCCCCCCCCCCC(=O)OC[C@@H]1O[C@H](n2ccc(N)nc2=O)CS1	> 212	
0.9	0.7	[N-]=[N+]=NCCCCCCCCCCCC(=O)OC[C@@H]1O[C@H](n2ccc(N)nc2=O)CS1	> 221	
